# Screens as filed in PubChem.
# Sampled rows, rich in hits. Any-hit rate of the full collection: about 1.8%.
# CAL PDZ FP-1: untagged CAL PDZ binding inhibitors, primary screen, biochemical, fluorescence polarization, HTS | purified CAL PDZ, TMR-peptide fluorescence polarization, 1 h | Golgi-associated PDZ and coiled-coil motif-containing protein (Homo sapiens), Q9HD26 | 300,000 tested, 0.92% active | inhibition, % at 24.9 µM;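 active = mean inhibition of at least 30% with at least half of replicates also reaching 30%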;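 also: 0% = DMSO neutral control and 100% = excess unlabeled competitor peptide PRC23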
# ARNT TACC3 PPI: disruptors of ARNT/TACC3 protein interaction, primary screen, biochemical, AlphaScreen, single concentration; Transforming acidic coiled-coil-containing protein 3 (Homo sapiens), Q9Y6A5; AlphaScreen His-ARNT PAS-B/GST-TACC3 binding, luminescence; TACC3 fragment carries E629A point mutation; inhibition, % at 9.99 µM; 390,000 tested, 0.66% active;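 active = mean inhibition of replicates at least 50% and at least half of replicates each reaching 50%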;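 also: 0% = complete ARNT plus TACC3 wells and 100% = ARNT alone without TACC3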
# GRK2 aptamer HTS: compounds blocking aptamer binding on GRK2 – biochemical, human GRK2, bead flow cytometry, HTS, primary screen; AID 488847, 2010; FAM-aptamer displacement from GRK2; 330,000 tested, 0.59% active; inhibition of aptamer binding, % at 10 µM;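 active = inhibition of aptamer binding above 40%, roughly 3 SD of noise, on plates passing a quality check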;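 also: median bead fluorescence of bound FAM aptamer so fluorescent compounds give negative values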
# Tn7 DDE FP: inhibitors of Tn7 peptide binding to fibrin DD(E), primary screen, biochemical, fluorescence polarization, human fibrin, Tn7 probe. FP displacement of FITC-Tn7 peptide from fibrin DD(E); 0% = median of compound wells per plate. 370,000 tested, 0.13% active. inhibition, % at 8.3 µM. Fibrinogen beta chain (Homo sapiens), P02675;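 active = inhibition above the mean of compounds falling within the control limits plus 3 SD of them, cut at about 14% in these data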;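 also: 0% = plate median of compound wells and 100% = 10 µM Aha-Tn7 peptide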
# Target sequence (P02675 whole entry, looked up): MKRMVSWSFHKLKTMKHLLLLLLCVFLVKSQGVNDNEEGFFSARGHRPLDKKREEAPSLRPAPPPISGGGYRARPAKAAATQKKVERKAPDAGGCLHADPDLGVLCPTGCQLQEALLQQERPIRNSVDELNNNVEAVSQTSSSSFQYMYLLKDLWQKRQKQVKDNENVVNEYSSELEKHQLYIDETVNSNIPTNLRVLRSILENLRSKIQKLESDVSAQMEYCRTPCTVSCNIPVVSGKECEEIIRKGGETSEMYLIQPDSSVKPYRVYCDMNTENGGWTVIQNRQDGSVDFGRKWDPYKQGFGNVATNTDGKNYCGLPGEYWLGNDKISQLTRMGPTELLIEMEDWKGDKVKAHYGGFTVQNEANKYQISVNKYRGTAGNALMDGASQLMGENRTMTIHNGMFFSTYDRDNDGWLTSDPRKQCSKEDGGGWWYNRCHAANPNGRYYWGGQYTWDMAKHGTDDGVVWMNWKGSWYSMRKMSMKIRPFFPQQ
#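 Measure: % inhibition scaled between sample-field median and high-control FP; Test system: human fibrin DD(E); Quantity: 2 µM final DD(E) protein; Doses: one dose, 8.3 µM nominal; Schedule: compound with protein 10 min, then 3 h after probe, room temperature; Detection: fluorescence polarization; Medium: Tris buffer with calcium and detergent, pH 7.8.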
# CAL PDZ FP-2: CAL PDZ peptide-binding inhibitors, primary screen, biochemical, fluorescence polarization, Cer-tagged CAL PDZ, HTS; Golgi-associated PDZ and coiled-coil motif-containing protein (Homo sapiens), Q9HD26; purified CAL PDZ, TMR-peptide fluorescence polarization, 1 h; inhibition, % at 20 µM; 330,000 tested, 0.02% active; AID 504414, 2011;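 active = highest replicate inhibition of at least 40%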;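 also: plate controls were DMSO neutral control wells for no effect and unlabeled competitor peptide control wells for full effect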
#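 Test system: purified CerCALP PDZ construct; Compound dosing: one concentration, 20 µM compound; Also added: TMR-labelled reporter peptide T*-PRC34 bound in PDZ groove; Read-out: inhibition from polarization loss; Controls: unlabelled peptide and DMSO controls; Signal: FP readout, S and P plane fluorescence; Incubation: 1 h at RT.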
# DDE Tn6 FP inh: inhibitors of Tn6 peptide binding to fibrin DD(E), primary screen, biochemical, fluorescence polarization, human fibrin, Tn6 probe. Fibrinogen beta chain (Homo sapiens), P02675. Fibrin DD(E) TRITC-Tn6 fluorescence polarization displacement. inhibition, % at 8.3 µM. 370,000 tested, 0.21% active. AID 720509, 2013;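 active = inhibition above a per-campaign cutoff: mean of compounds within control limits plus 3 SD, cut at about 15% in these data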;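 also: 0% = median of all compound wells on the plate and 100% = blocking peptide control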
# Tn6 DDE ctr: DD(E)-Tn6 binding inhibition, counter-screen; shares compounds with DDE Tn6 FP inh; Fibrin DD(E), TRITC-Tn6 fluorescence polarization displacement; 0% = median of compound wells, not DMSO; inhibition, % at 8.3 µM; 680 tested, 2% active; AID 720621;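 active = inhibition above the mean of test compounds lying between the control limits plus 3 SD of those, cut at about 14% in these data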;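 also: 0% = median of compound wells and 100% = wells with Aha-Tn7 blocking peptide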
# DDE Tn6 confirm: inhibitors of Tn6 peptide binding to fibrin DD(E), confirmation, biochemical, fluorescence polarization, human fibrin, Tn6 probe; shares compounds with DDE Tn6 FP inh; 680 tested, 10% active; FP displacement of TRITC-Tn6 peptide from DD(E); 0% = per-plate median of test wells; inhibition, % at 8.3 µM;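 active = inhibition above the mean of compounds lying within the control limits plus 3 SD, cut at about 16% in these data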;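 also: 100% = high control wells holding a competing inhibitor peptide at 10 µM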
# Starred values were filed as active, the others as inactive; x = no result shown; ! = not confirmed by another sample.
SMILES,CAL PDZ FP-1,ARNT TACC3 PPI,GRK2 aptamer HTS,Tn7 DDE FP,CAL PDZ FP-2,DDE Tn6 FP inh,Tn6 DDE ctr,DDE Tn6 confirm
C/C(=N\NC(=O)c1cc2ccccc2cc1O)c1cc2ccccc2o1,-3,0,1,0,-3,-1,x,x
CC[C@@H](CCCCCC#N)CCC(=O)N(c1ccccc1)c1ccccc1,x,x,x,10,x,-1,x,x
N#Cc1ccc(-c2ccc3c(c2)[C@H]2[C@H](CCN2C(=O)c2ccc4c(c2)OCO4)[C@@H](CO)N3)cc1,x,-5,x,x,x,x,x,x
C[C@@H]1CN([C@@H](C)CO)C(=O)c2cccc(NC(=O)Nc3ccc(F)cc3)c2O[C@@H]1CN(C)Cc1ccc(-c2ccccc2)cc1,x,12,x,x,x,x,x,x
Cc1ccc(NC(=O)C(OC(=O)c2ccc(NC(N)=O)cc2)c2ccccc2)cc1Cl (stereo not drawn),-7,7,2,0,-1,34*,1,-1
O=C(CN1C(=O)NC2(CCCC2)C1=O)OCc1ccc(Cl)cc1Cl,-4,-3,1,-4,-1,-4,x,x
O=C(Nc1ccc(F)c(Cl)c1)c1cc(C2CCCCN2C(=O)c2ccccc2)on1 (stereo not drawn),x,x,x,-4,x,-9,x,x
Cc1cc(Br)cn2c(Cc3ccsc3)c(-c3cccc(Cl)c3)nc12,x,x,x,-1,x,18*,11,6
O=C(C[C@H]1C[C@@H]2c3cc(NC(=O)Nc4ccccc4)ccc3O[C@@H]2[C@H](CO)O1)NC1CCCCC1,x,-3,x,x,x,x,x,x
COc1ccc(/C=N\Nc2ccccn2)c(OC)c1,-2,-4,0,-6,1,2,x,x
COc1ccc(NC(=O)c2oc3ccccc3c2NC(=O)COc2ccccc2OC)c(OC)c1,x,-11,2,5,-1,18*,4,3
C/C(=C\C(=O)c1ccccc1)Nc1ccc(O)cc1,2,4,2,-6,0,17*,-6,-7
CS(=O)(=O)c1cccc(-c2csc(N3CCC(C(N)=O)CC3)n2)c1,-3,-3,0,-3,-1,16*,6,-2
N#CC1=C(N)Oc2n[nH]c(-c3ccccc3)c2C1c1cccc(OC(=O)N2CCOCC2)c1 (stereo not drawn),-5,12,0,2,-2,-4,x,x
COC(=O)c1ccc(S(=O)(=O)N2CCC(NC(=O)COc3ccc(F)cc3)CC2)cc1,x,x,x,2,x,3,x,x
COc1ccc(OC)c(NS(=O)(=O)c2ccc(NC(C)=O)cc2)c1,-8,1,2,8,-1,16*,10,6
O=C([C@H]1[C@H](CO)[C@H]2Cn3c(cccc3=O)[C@H]2N1Cc1cc(F)ccc1F)N1CCOCC1,x,4,x,x,x,x,x,x
CCOC(=O)N1Cc2cc3ccccc3nc2C1,x,x,x,-5,x,2,x,x
Cc1noc(C)c1S(=O)(=O)N(C)C[C@H]1OCCCC[C@H](C)Oc2ccc(NC(=O)NC3CCCCC3)cc2C(=O)N([C@H](C)CO)C[C@@H]1C,x,-8,x,x,x,x,x,x
CCC(=O)N1[C@@H]2Cn3c(ccc(C4=CCCC4)c3=O)[C@H]1[C@@H](C(=O)N[C@H](C)c1ccccc1)[C@@H]2CO,x,-4,x,x,x,x,x,x
C=CC[C@@H](CC(=O)N(CCO)Cc1ccccc1)C(=O)N[C@@H](COC(=O)[C@@H](CC=C)Cc1ccc(F)cc1)Cc1ccccc1,-2,x,1,-11,-1,0,x,x
CCOC(=O)C1CCCN(c2c(NCCc3ccc(C)cc3)c(=O)c2=O)C1 (stereo not drawn),-4,-9,0,2,-2,17*,3,-10
C[C@@H]1CN([C@H](C)CO)C(=O)c2cc(NS(C)(=O)=O)ccc2O[C@@H]1CN(C)Cc1ccncc1,x,-3,x,x,x,x,x,x
COc1cc(NCCCC(C)N)c2ncccc2c1 (stereo not drawn),-4,67*,x,1,x,52*,-1,20*
Cc1ccc(CC(=O)NNC(=O)c2ccncc2)cc1C,-1,1,2,6,0,0,x,x
SMILES,CAL PDZ FP-1,ARNT TACC3 PPI,GRK2 aptamer HTS,Tn7 DDE FP,CAL PDZ FP-2,DDE Tn6 FP inh,Tn6 DDE ctr,DDE Tn6 confirm
O=C1c2cccc3c(O)ccc(c23)C(=O)N1Cc1ccccc1,-3,-2,1,-1,1,24*,19*,19*
Cc1cc(N)ccc1-n1c(C)ccc1C,5,4,3,4,0,154*,2,11
Cc1ccc(-c2[nH]nc(N)c2N=Nc2cccc(Cl)c2C)cc1,1,-1,x,6,-2,17*,5,0
CC1(C)c2ccccc2N2CC(=O)N(CC(N)=O)C21C (stereo not drawn),-36,-1,8,-12,-6,76*,-3,-5
CN1CCN(CCC(=O)N/N=C/c2cc([N+](=O)[O-])ccc2OC(F)F)CC1,4,x,0,0,0,-19,x,x
c1ccc(Oc2ccccc2-c2cc(NCCc3cccnc3)n3nccc3n2)cc1,x,x,x,0,x,17*,1,0
Cc1cc(C)cc(NC(=O)N2CCNC(=O)C2CC(=O)Nc2cc(Cl)ccc2Cl)c1 (stereo not drawn),-5,-3,4,6,-2,16*,8,-1
C[C@@H]1CN([C@@H](C)CO)C(=O)Cc2cc(NC(=O)Nc3ccc(F)cc3)ccc2O[C@@H]1CN(C)C(=O)Nc1cccc2ccccc12,x,-4,x,x,x,x,x,x
CCOc1ccccc1N(CC(=O)N1CCCC1)S(C)(=O)=O,x,-5,0,11,0,16*,1,1
CCN1C(=O)CC(N2CCN(CC(=O)NC(C)C)CC2)C1=O (stereo not drawn),-1,-4,0,-2,x,16*,1,-2
